Results on five compounds are retold here after ChEMBL document CHEMBL2424622, “Development of amino-pyrimidine inhibitors of c-Jun N-terminal kinase (JNK): kinase profiling guided optimization of a 1,2,3-benzotriazole lead” (Bioorg Med Chem Lett, 2013).

Assay [1] has as its target Ribosomal protein S6 kinase alpha-1 (Homo sapiens, UniProt Q15418). The experiment in a line: Competitive binding affinity to RPS6KA1 kinase domain 1 (unknown origin) at 10 uM in presence of ATP relative to control.
Assay [2] addresses Casein kinase II subunit alpha' (Homo sapiens) (UniProt P19784). The experiment in a line: Competitive binding affinity to CSNK2A2 (unknown origin) at 10 uM in presence of ATP relative to control. The method, boiled down: (§1)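 In vitro ATP-site competition binding assay across a diverse panel of 128 kinases, with each compound tested at a single concentration. Kinase binding is expressed relative to control.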

Assay [3] relates to Tyrosine-protein kinase ABL1 (Homo sapiens), P00519 [Y253F]. Nature of the assay: Competitive binding affinity to ABL1 Y253F mutant (unknown origin) at 10 uM in presence of ATP relative to control.
Assay [4] concerns the target Ribosomal protein S6 kinase alpha-5 (Homo sapiens) (UniProt O75582). Nature of the assay: Competitive binding affinity to RPS6KA5 kinase domain 2 (unknown origin) at 10 uM in presence of ATP relative to control.
For assay [5], the target named is Bone morphogenetic protein receptor type-1A (Homo sapiens) (UniProt P36894). The experiment in a line: Competitive binding affinity to BMPR1A (unknown origin) at 10 uM in presence of ATP relative to control.
Assay [6] deals with T1, Activin receptor type-1B (Homo sapiens) (UniProt P36896).
T1 sequence (whole entry): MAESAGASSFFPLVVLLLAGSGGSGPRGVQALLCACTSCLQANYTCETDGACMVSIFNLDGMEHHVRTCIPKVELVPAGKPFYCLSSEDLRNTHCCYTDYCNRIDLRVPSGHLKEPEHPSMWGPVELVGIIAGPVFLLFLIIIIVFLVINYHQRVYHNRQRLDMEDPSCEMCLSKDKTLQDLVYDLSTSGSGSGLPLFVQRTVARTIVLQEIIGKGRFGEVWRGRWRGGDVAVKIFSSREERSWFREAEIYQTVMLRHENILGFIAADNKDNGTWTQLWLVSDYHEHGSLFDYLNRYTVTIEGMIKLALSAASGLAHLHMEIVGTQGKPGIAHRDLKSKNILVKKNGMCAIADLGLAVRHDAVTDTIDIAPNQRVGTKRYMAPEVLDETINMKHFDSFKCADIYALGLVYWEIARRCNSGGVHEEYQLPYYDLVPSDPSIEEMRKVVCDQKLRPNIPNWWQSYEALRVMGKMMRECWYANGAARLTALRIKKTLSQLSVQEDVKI
The experiment in a line: Competitive binding affinity to ACVR1B (unknown origin) at 10 uM in presence of ATP relative to control.

For assay [7], the target named is Serine/threonine-protein kinase MRCK gamma (Homo sapiens) (UniProt Q6DT37). The experiment in a line: Competitive binding affinity to DMPK2 (unknown origin) at 10 uM in presence of ATP relative to control.
The target of assay [8] is Cyclin-dependent kinase 19 (Homo sapiens) (UniProt Q9BWU1). The experiment in a line: Competitive binding affinity to CDK19 (unknown origin) at 10 uM in presence of ATP relative to control.
In assay [9] the test system is Tyrosine-protein kinase ABL1 (Homo sapiens), P00519 [M351T]. Nature of the assay: Competitive binding affinity to ABL1 M351T mutant (unknown origin) at 10 uM in presence of ATP relative to control.
In assay [10] the test system is Tyrosine-protein kinase ABL1 (Homo sapiens), P00519 [T315I]. Nature of the assay: Competitive binding affinity to ABL1 T315I mutant (unknown origin) at 10 uM in presence of ATP relative to control. The method, boiled down: as §1
Assay [11] addresses Tyrosine-protein kinase receptor UFO (Homo sapiens) (UniProt P30530). Nature of the assay: Competitive binding affinity to AXL (unknown origin) at 10 uM in presence of ATP relative to control.
The target of assay [12] is T2, NUAK family SNF1-like kinase 1 (Homo sapiens) (UniProt O60285).
T2 sequence (whole entry): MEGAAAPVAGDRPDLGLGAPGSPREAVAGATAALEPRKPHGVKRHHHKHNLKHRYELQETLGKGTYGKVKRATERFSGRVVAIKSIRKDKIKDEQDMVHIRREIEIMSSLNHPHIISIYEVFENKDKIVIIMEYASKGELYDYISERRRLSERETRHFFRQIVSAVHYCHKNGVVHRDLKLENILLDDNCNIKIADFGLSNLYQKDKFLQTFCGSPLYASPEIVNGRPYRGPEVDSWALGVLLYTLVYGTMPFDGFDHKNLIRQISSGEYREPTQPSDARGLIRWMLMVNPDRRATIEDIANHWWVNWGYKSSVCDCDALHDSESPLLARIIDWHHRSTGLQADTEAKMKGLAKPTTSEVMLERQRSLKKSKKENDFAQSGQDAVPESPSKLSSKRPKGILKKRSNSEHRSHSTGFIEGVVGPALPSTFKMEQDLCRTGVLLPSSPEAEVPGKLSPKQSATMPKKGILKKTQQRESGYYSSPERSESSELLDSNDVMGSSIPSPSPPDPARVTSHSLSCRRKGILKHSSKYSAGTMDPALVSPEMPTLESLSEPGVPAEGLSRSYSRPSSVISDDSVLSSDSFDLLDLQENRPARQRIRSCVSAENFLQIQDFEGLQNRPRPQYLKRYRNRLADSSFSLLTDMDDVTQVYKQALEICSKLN
The experiment in a line: Competitive binding affinity to ARK5 (unknown origin) at 10 uM in presence of ATP relative to control.

Regarding `CS(=O)(=O)CCCOc1cccc2c1ccn2-c1ccnc(N[C@H]2CC[C@H](C(=O)N3CCC(O)CC3)CC2)n1`, the inhibition in assay [1] was above 85%.
On to `O[C@H]1CC[C@H](Nc2nccc(-n3ccc4ccccc43)n2)CC1`, for which the inhibition in assay [2] was below 50%; in assay [3], below 50%; in assay [4] it was below 50%; in assay [5], below 50%; in assay [1], 66%; in assay [6], below 50%. In addition, the inhibition in assay [7] is below 50%; in [8] it was 70%; in [9], below 50%; in assay [10], below 50%; in assay [11], below 50%; in assay [12], below 50%.
With `O[C@H]1CC[C@H](Nc2nccc(-n3ncc4ccccc43)n2)CC1`, the inhibition was 86% in assay [2]; below 50% in assay [3]; 66% in assay [4]; below 50% in assay [5]; 91% in assay [1]; below 50% in assay [6]. The inhibition was below 50% in assay [7]; below 50% in assay [8]; below 50% in assay [9]; below 50% in [10]; 93% in assay [11]; 74% in assay [12].
Turning to `O[C@H]1CC[C@H](Nc2nccc(-c3n[nH]c4ccccc34)n2)CC1`, the inhibition is 98% in assay [2]; below 50% in [3]; below 50% in assay [5]; below 50% in [6]; below 50% in assay [9]; 96% in assay [10]. The inhibition in assay [11] came out at 100%.
In the case of `O[C@H]1CC[C@H](Nc2nccc(-n3nnc4ccccc43)n2)CC1`, the inhibition in [2] is below 50%; in assay [3], 66%; in assay [4], 85%; in assay [5], below 50%; in assay [1], 100%; in assay [6], below 50%. Also, the inhibition in assay [7] was below 50%; in [8], 82%; in assay [9], below 50%; in [10], below 50%; in [11] it was below 50%; in [12], 72%.
